How the values were obtained:
Candida albicans [1] = assay: Fungicidal activity against Candida albicans MTCC 3018 after 24 hrs by serial dilution method; type: functional; settings: MTCC 3018, 24 h
Candida albicans [2] = assay: Antimicrobial activity against Candida albicans MTCC 3018 assessed as growth inhibition after 24 hrs by agar well diffusion method; type: functional; settings: MTCC 3018, 24 h
Candida albicans [3] = assay: Fungicidal activity against Candida albicans MTCC 854 after 24 hrs by serial dilution method; type: functional; settings: MTCC 854, 24 h
Candida albicans [4] = assay: Antimicrobial activity against Candida albicans MTCC 7315 assessed as growth inhibition after 24 hrs by agar well diffusion method; type: functional; settings: MTCC 7315, 24 h
Micrococcus luteus [5] = assay: Bactericidal activity against Micrococcus luteus MTCC 2470 after 24 hrs by serial dilution method; type: functional; settings: MTCC 2470, 24 h
Candida albicans [6] = assay: Fungicidal activity against Candida albicans MTCC 7315 after 24 hrs by serial dilution method; type: functional; settings: MTCC 7315, 24 h
[Candida] aaseri [7] = Antimicrobial activity against Candida aaseri MTCC 1962 assessed as growth inhibition after 24 hrs by agar well diffusion method; type: functional; settings: Yamadazyma aaseri, MTCC 1962, 24 h
Staphylococcus aureus [8] = assay: Antimicrobial activity against Staphylococcus aureus MLS16 MTCC 2940 assessed as growth inhibition after 24 hrs by agar well diffusion method; type: functional; settings: MLS16 MTCC 2940, 24 h
Escherichia coli [9] = assay: Bactericidal activity against Escherichia coli MTCC 739 after 24 hrs by serial dilution method; type: functional; settings: MTCC 739, 24 h
Staphylococcus aureus [10] = assay: Antimicrobial activity against Staphylococcus aureus MTCC 96 assessed as growth inhibition after 24 hrs by agar well diffusion method; type: functional; settings: MTCC 96, 24 h
Staphylococcus aureus [11] = assay: Antibiofilm activity against Staphylococcus aureus MTCC 96 after 24 hrs by crystal violet staining based assay; type: functional, organism-based; settings: MTCC 96, 24 h
Method in brief: (§1)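 Biofilm inhibition tested for amine esters and esterquats. IC50 values (µg/mL) are the mean of three determinations, with ciprofloxacin as reference.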

Staphylococcus aureus [12] = assay: Bactericidal activity against Staphylococcus aureus MTCC 96 after 24 hrs by serial dilution method; type: functional; settings: MTCC 96, 24 h
Staphylococcus aureus [13] = assay: Antibiofilm activity against Staphylococcus aureus MLS16 MTCC 2940 after 24 hrs by crystal violet staining based assay; type: functional, organism-based; settings: MLS16 MTCC 2940, 24 h; method in brief: as §1
Bacillus subtilis [14] = assay: Antimicrobial activity against Bacillus subtilis MTCC 121 assessed as growth inhibition after 24 hrs by agar well diffusion method; type: functional; settings: MTCC 121, 24 h
Candida albicans [15] = assay: Antimicrobial activity against Candida albicans MTCC 3017 assessed as growth inhibition after 24 hrs by agar well diffusion method; type: functional; settings: MTCC 3017, 24 h
Candida albicans [16] = assay: Fungicidal activity against Candida albicans MTCC 227 after 24 hrs by serial dilution method; type: functional; settings: MTCC 227, 24 h
Pichia kudriavzevii [17] = assay: Fungicidal activity against Candida krusei MTCC 3020 after 24 hrs by serial dilution method; type: functional; settings: MTCC 3020, 24 h
[Candida] aaseri [18] = Fungicidal activity against Candida aaseri MTCC 1962 after 24 hrs by serial dilution method; type: functional; settings: Yamadazyma aaseri, MTCC 1962, 24 h
Micrococcus luteus [19] = assay: Antimicrobial activity against Micrococcus luteus MTCC 2470 assessed as growth inhibition after 24 hrs by agar well diffusion method; type: functional; settings: MTCC 2470, 24 h
Pichia kudriavzevii [20] = assay: Antimicrobial activity against Candida krusei MTCC 3020 assessed as growth inhibition after 24 hrs by agar well diffusion method; type: functional; settings: MTCC 3020, 24 h
Candida albicans [21] = assay: Fungicidal activity against Candida albicans MTCC 4748 after 24 hrs by serial dilution method; type: functional; settings: MTCC 4748, 24 h
Staphylococcus aureus [22] = assay: Bactericidal activity against Staphylococcus aureus MLS16 MTCC 2940 after 24 hrs by serial dilution method; type: functional; settings: MLS16 MTCC 2940, 24 h
Nakaseomyces glabratus [23] = assay: Antimicrobial activity against Candida glabrata MTCC 3019 assessed as growth inhibition after 24 hrs by agar well diffusion method; type: functional; settings: MTCC 3019, 24 h
Candida albicans [24] = assay: Fungicidal activity against Candida albicans MTCC 3958 after 24 hrs by serial dilution method; type: functional; settings: MTCC 3958, 24 h
Micrococcus luteus [25] = assay: Antibiofilm activity against Micrococcus luteus MTCC 2470 after 24 hrs by crystal violet staining based assay; type: functional, organism-based; settings: MTCC 2470, 24 h; method in brief: as §1
Candida albicans [26] = assay: Antimicrobial activity against Candida albicans MTCC 1637 assessed as growth inhibition after 24 hrs by agar well diffusion method; type: functional; settings: MTCC 1637, 24 h
Escherichia coli [27] = assay: Antimicrobial activity against Escherichia coli MTCC 739 assessed as growth inhibition after 24 hrs by agar well diffusion method; type: functional; settings: MTCC 739, 24 h
Pichia sporocuriosa [28] = assay: Antimicrobial activity against Issatchenkia hanoiensis MTCC 4755 assessed as growth inhibition after 24 hrs by agar well diffusion method; type: functional; settings: MTCC 4755, 24 h
Candida albicans [29] = assay: Antimicrobial activity against Candida albicans MTCC 227 assessed as growth inhibition after 24 hrs by agar well diffusion method; type: functional; settings: MTCC 227, 24 h
Candida albicans [30] = assay: Fungicidal activity against Candida albicans MTCC 3017 after 24 hrs by serial dilution method; type: functional; settings: MTCC 3017, 24 h
Bacillus subtilis [31] = assay: Antibiofilm activity against Bacillus subtilis MTCC 121 after 24 hrs by crystal violet staining based assay; type: functional, organism-based; settings: MTCC 121, 24 h; method in brief: as §1
Candida albicans [32] = assay: Antimicrobial activity against Candida albicans MTCC 183 assessed as growth inhibition after 24 hrs by agar well diffusion method; type: functional; settings: MTCC 183, 24 h
Candida albicans [33] = assay: Antimicrobial activity against Candida albicans MTCC 4748 assessed as growth inhibition after 24 hrs by agar well diffusion method; type: functional; settings: MTCC 4748, 24 h
Candida albicans [34] = assay: Fungicidal activity against Candida albicans MTCC 183 after 24 hrs by serial dilution method; type: functional; settings: MTCC 183, 24 h
Bacillus subtilis [35] = assay: Bactericidal activity against Bacillus subtilis MTCC 121 after 24 hrs by serial dilution method; type: functional; settings: MTCC 121, 24 h
Candida albicans [36] = assay: Antimicrobial activity against Candida albicans MTCC 854 assessed as growth inhibition after 24 hrs by agar well diffusion method; type: functional; settings: MTCC 854, 24 h
Pseudomonas aeruginosa = assay: Antimicrobial activity against Pseudomonas aeruginosa MTCC 2453 assessed as growth inhibition after 24 hrs by agar well diffusion method; type: functional; settings: MTCC 2453, 24 h
Candida parapsilosis [37] = assay: Antimicrobial activity against Candida parapsilosis MTCC 1744 assessed as growth inhibition after 24 hrs by agar well diffusion method; type: functional; settings: Lodderomyces parapsilosis, MTCC 1744, 24 h
Nakaseomyces glabratus [38] = assay: Fungicidal activity against Candida glabrata MTCC 3019 after 24 hrs by serial dilution method; type: functional; settings: MTCC 3019, 24 h
Raoultella planticola [39] = assay: Bactericidal activity against Klebsiella planticola MTCC 530 after 24 hrs by serial dilution method; type: functional; settings: MTCC 530, 24 h
Candida albicans [40] = assay: Fungicidal activity against Candida albicans MTCC 1637 after 24 hrs by serial dilution method; type: functional; settings: MTCC 1637, 24 h
Pichia sporocuriosa [41] = assay: Fungicidal activity against Issatchenkia hanoiensis MTCC 4755 after 24 hrs by serial dilution method; type: functional; settings: MTCC 4755, 24 h
Candida parapsilosis [42] = assay: Fungicidal activity against Candida parapsilosis MTCC 1744 after 24 hrs by serial dilution method; type: functional; settings: Lodderomyces parapsilosis, MTCC 1744, 24 h
Candida albicans [43] = assay: Antimicrobial activity against Candida albicans MTCC 3958 assessed as growth inhibition after 24 hrs by agar well diffusion method; type: functional; settings: MTCC 3958, 24 h
Raoultella planticola [44] = assay: Antimicrobial activity against Klebsiella planticola MTCC 530 assessed as growth inhibition after 24 hrs by agar well diffusion method; type: functional; settings: MTCC 530, 24 h

MIC (Candida albicans [2]): 31.2 mg/L | MIC (Candida albicans [4]): 15.6 mg/L | MIC ([Candida] aaseri [7]): 15.6 mg/L | MIC (Staphylococcus aureus [8]): 7.8 mg/L | MIC (Staphylococcus aureus [10]): 3.9 mg/L | IC50 (Staphylococcus aureus [11]): 3.2 mg/L | IC50 (Staphylococcus aureus [13]): 4.8 mg/L | MIC (Bacillus subtilis [14]): 7.8 mg/L | MIC (Candida albicans [15]): 15.6 mg/L | MIC (Micrococcus luteus [19]): 3.9 mg/L | MIC (Pichia kudriavzevii [20]): 31.2 mg/L | MIC (Nakaseomyces glabratus [23]): 31.2 mg/L | IC50 (Micrococcus luteus [25]): 2 mg/L | MIC (Candida albicans [26]): 31.2 mg/L | MIC (Escherichia coli [27]): > 125 mg/L | MIC (Pichia sporocuriosa [28]): 31.2 mg/L | MIC (Candida albicans [29]): 15.6 mg/L | IC50 (Bacillus subtilis [31]): 4.6 mg/L | MIC (Candida albicans [32]): 31.2 mg/L | MIC (Candida albicans [33]): 15.6 mg/L | MIC (Candida albicans [36]): 15.6 mg/L | MIC (Pseudomonas aeruginosa): > 125 mg/L | MIC (Candida parapsilosis [37]): 62.5 mg/L | MIC (Candida albicans [43]): 31.2 mg/L
Compound: CCCCCCCC[N+](C)(CCCCCCCC)CCCCCCCCCCC(=O)OC.[Cl-]
MFC (Candida albicans [1]): 31.2 mg/L | MFC (Candida albicans [3]): 31.2 mg/L | MBC (Micrococcus luteus [5]): 7.8 mg/L | MFC (Candida albicans [6]): 15.6 mg/L | MBC (Escherichia coli [9]): > 125 mg/L | MBC (Staphylococcus aureus [12]): 15.6 mg/L | MFC (Candida albicans [16]): 31.2 mg/L | MFC (Pichia kudriavzevii [17]): 31.2 mg/L | MFC ([Candida] aaseri [18]): 31.2 mg/L | MFC (Candida albicans [21]): 31.2 mg/L | MBC (Staphylococcus aureus [22]): 15.6 mg/L | MFC (Candida albicans [24]): 31.2 mg/L | MFC (Candida albicans [30]): 31.2 mg/L | MFC (Candida albicans [34]): 31.2 mg/L | MBC (Bacillus subtilis [35]): 15.6 mg/L | MFC (Nakaseomyces glabratus [38]): 31.2 mg/L | MBC (Raoultella planticola [39]): > 125 mg/L | MFC (Candida albicans [40]): 62.5 mg/L | MFC (Pichia sporocuriosa [41]): 31.2 mg/L | MFC (Candida parapsilosis [42]): 31.2 mg/L | MIC (Raoultella planticola [44]): 31.2 mg/L

Reference: ChEMBL document CHEMBL3784971, “Synthesis, characterization, antimicrobial and biofilm inhibitory studies of new esterquats” (Bioorg Med Chem Lett, 2016)
